According to ChEMBL document CHEMBL4229550, “An antimycobacterial pleuromutilin analogue effective against dormant bacilli” (Bioorg Med Chem, 2018):
≈ marks a conversion by molar mass, not a printed value. Calls of active or inactive are those of the source. The rule behind the calls is not given here.

Experiments:
[1] = tested on: Mycobacterium tuberculosis; assay: Bactericidal activity against non-replicating Mycobacterium tuberculosis CDC1551 expressing tdTomato infected in mouse J774A.1 cells at 2 times MIC after 48 hrs by UV-Visible spectroscopic method; assay type: functional, organism-based
Procedure, shortened: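 J774A.1 macrophages are seeded at […] cells/well in DMEM and incubated overnight at 37 °C. They are infected with saline-washed Mtb CDC1551-tdTomato (10^6 bacteria, MOI ≈10), and extracellular bacteria are washed off with PBS. Treatment is at 2×MIC, with fluorescence emission read at 581 nm at 24, 48, 72 and 96 h. Survivors are confirmed by serial dilution and plating on 7H11.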

Staphylococcus aureus [2] = assay: Antibacterial activity against Staphylococcus aureus BAA 44 incubated for 24 hrs under aerobic condition by MABA; assay type: functional; details: BAA 44, 24 h, read-out: MIC100
Procedure, shortened: (§1)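 Mid-log cultures at OD 0.5 were exposed to serial dilutions under aerobic conditions at 37 °C for 24 h. Resazurin was then added from a 0.08% stock for 1 h. MIC100 was the lowest concentration where the dye stayed blue (pink means growth). Absorbance was also read at 570 and 600 nm.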

Vero = assay: Cytotoxicity against African green monkey Vero cells assessed as reduction in cell viability after 72 hrs by MTT assay; assay type: cell-based; details: Chlorocebus sabaeus
Procedure, shortened: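 Vero cells were grown in complete EMEM with 10% FBS and exposed for 72 h to 0.78–200 µg/mL. The medium was then swapped for phenol-red-free EMEM and MTT was added. Formazan absorbance was read at 570 nm to give IC50.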

Bacillus subtilis [3] = assay: Bactericidal activity against Bacillus subtilis ATCC 6051 incubated for 24 hrs under aerobic condition by MABA; assay type: functional; details: ATCC 6051, 24 h
[4] = tested on: Mycolicibacterium smegmatis; assay: Antibacterial activity against Mycobacterium smegmatis ATCC 607 incubated for 48 hrs under aerobic condition by MABA; assay type: functional; details: ATCC 607, 48 h, read-out: MIC100
Procedure, shortened: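 Mid-log culture at OD 0.5 was incubated with serial dilutions aerobically at 37 °C for 48 h. Resazurin was then added from a 0.08% stock for 1 h. MIC100 was the lowest concentration that stayed blue; absorbance was also read at 570/600 nm.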

Staphylococcus aureus [5] = assay: Bactericidal activity against Staphylococcus aureus BAA 1683 incubated for 24 hrs under aerobic condition by MABA; assay type: functional; details: BAA 1683, 24 h
Acinetobacter baumannii [6] = assay: Antibacterial activity against Acinetobacter baumannii ATCC 19606 incubated for 24 hrs under aerobic condition by MABA; assay type: functional; details: ATCC 19606 = CIP 70.34 = JCM 6841, 24 h, read-out: MIC100; procedure, shortened: as §1
Enterococcus faecalis [7] = assay: Bactericidal activity against Enterococcus faecalis ATCC 349 incubated for 24 hrs under aerobic condition by MABA; assay type: functional; details: ATCC 349, 24 h
Staphylococcus aureus [8] = assay: Bactericidal activity against Staphylococcus aureus BAA 44 incubated for 24 hrs under aerobic condition by MABA; assay type: functional; details: BAA 44, 24 h
Bacillus subtilis [9] = assay: Antibacterial activity against Bacillus subtilis ATCC 6051 incubated for 24 hrs under aerobic condition by MABA; assay type: functional; details: ATCC 6051, 24 h, read-out: MIC100; procedure, shortened: as §1
Streptococcus salivarius = assay: Bactericidal activity against Streptococcus salivarius ATCC 6301 incubated for 24 hrs under aerobic condition by MABA; assay type: functional; details: ATCC 6301, 24 h
Klebsiella pneumoniae [10] = assay: Bactericidal activity against Klebsiella pneumoniae ATCC 12019 incubated for 24 hrs under aerobic condition by MABA; assay type: functional; details: ATCC 12019, 24 h
Acinetobacter baumannii [11] = assay: Bactericidal activity against Acinetobacter baumannii ATCC 19606 incubated for 24 hrs under aerobic condition by MABA; assay type: functional; details: ATCC 19606 = CIP 70.34 = JCM 6841, 24 h
Enterococcus faecalis [12] = assay: Antibacterial activity against Enterococcus faecalis ATCC 349 incubated for 24 hrs under aerobic condition by MABA; assay type: functional; details: ATCC 349, 24 h, read-out: MIC100; procedure, shortened: as §1
Clostridioides difficile = assay: Bactericidal activity against Clostridium difficile ATCC 700057 incubated for 24 hrs […] by MABA; assay type: functional; details: ATCC 700057, 24 h
[13] = tested on: Mycolicibacterium smegmatis; assay: Bactericidal activity against Mycobacterium smegmatis ATCC 607 incubated for 48 hrs under aerobic condition by MABA; assay type: functional; details: ATCC 607, 48 h
Streptococcus pneumoniae [14] = assay: Antibacterial activity against Streptococcus pneumoniae ATCC 6301 incubated for 24 hrs under aerobic condition by MABA; assay type: functional; details: ATCC 6301, 24 h, read-out: MIC100; procedure, shortened: as §1
Enterococcus faecalis [15] = assay: Antibacterial activity against Enterococcus faecalis ATCC 19433 incubated for 24 hrs under aerobic condition by MABA; assay type: functional; details: ATCC 19433, 24 h, read-out: MIC100; procedure, shortened: as §1
Enterococcus faecalis [16] = assay: Bactericidal activity against Enterococcus faecalis ATCC 19433 incubated for 24 hrs under aerobic condition by MABA; assay type: functional; details: ATCC 19433, 24 h
[17] = tested on: Mycobacterium tuberculosis; assay: Bactericidal activity against replicating Mycobacterium tuberculosis H37Rv incubated for 15 days under aerobic condition by MABA; assay type: functional; details: 360 h
Procedure, shortened: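 Mtb H37Rv grown in 7H9/OADC at 37 °C with shaking to OD600 0.5. The 0.5-OD culture is exposed aerobically to serial dilutions for 15 days at 37 °C. Resazurin (0.02% stock) is then added for 4 h at 37 °C with shaking.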

Klebsiella pneumoniae [18] = assay: Antibacterial activity against Klebsiella pneumoniae ATCC 12019 incubated for 24 hrs under aerobic condition by MABA; assay type: functional; details: ATCC 12019, 24 h, read-out: MIC100; procedure, shortened: as §1
Staphylococcus aureus [19] = assay: Bactericidal activity against Staphylococcus aureus ATCC 25923 incubated for 24 hrs under aerobic condition by MABA; assay type: functional; details: ATCC 25923, 24 h
Escherichia coli [20] = assay: Bactericidal activity against Escherichia coli ATCC 10798 incubated for 24 hrs under aerobic condition by MABA; assay type: functional; details: ATCC 10798, 24 h
Staphylococcus aureus [21] = assay: Antibacterial activity against Staphylococcus aureus ATCC 25923 incubated for 24 hrs under aerobic condition by MABA; assay type: functional; details: ATCC 25923, 24 h, read-out: MIC100; procedure, shortened: as §1
Staphylococcus aureus [22] = assay: Bactericidal activity against Staphylococcus aureus incubated for 24 hrs under aerobic condition by MABA; assay type: functional
Streptococcus pneumoniae [23] = assay: Bactericidal activity against Streptococcus pneumoniae ATCC 6301 incubated for 24 hrs under aerobic condition by MABA; assay type: functional; details: ATCC 6301, 24 h
Staphylococcus aureus [24] = assay: Antibacterial activity against Staphylococcus aureus BAA 1683 incubated for 24 hrs under aerobic condition by MABA; assay type: functional; details: BAA 1683, 24 h, read-out: MIC100; procedure, shortened: as §1
Escherichia coli [25] = assay: Antibacterial activity against Escherichia coli ATCC 10798 incubated for 24 hrs under aerobic condition by MABA; assay type: functional; details: ATCC 10798, 24 h, read-out: MIC100; procedure, shortened: as §1
Staphylococcus aureus [26] = assay: Bactericidal activity against Staphylococcus aureus BAA 2094 incubated for 24 hrs under aerobic condition by MABA; assay type: functional; details: BAA 2094, 24 h

## CO[C@H]1/C=C/O[C@@]2(C)Oc3c(C)c(O)c4c(O)c(c(/C=N/N5CCN(C)CC5)c(O)c4c3C2=O)NC(=O)/C(C)=C\C=C\[C@H](C)[C@H](O)[C@@H](C)[C@@H](O)[C@@H](C)[C@H](OC(C)=O)[C@@H]1C [RIFAMPIN]
[1]
  Activity: Active
Staphylococcus aureus [2]
  MIC: 6.25 µg/mL (≈ 7.59 µM)
Vero
  IC50: > 200 µg/mL
Bacillus subtilis [3]
  MBC: 0.4 µg/mL (≈ 0.486 µM)
[4]
  MIC: > 25 µg/mL
Staphylococcus aureus [5]
  MBC: 0.2 µg/mL (≈ 0.243 µM)
Acinetobacter baumannii [6]
  MIC: 2.35 µg/mL (≈ 2.86 µM)
Enterococcus faecalis [7]
  MBC: > 25 µg/mL
Staphylococcus aureus [8]
  MBC: 25 µg/mL (≈ 30.4 µM)
Bacillus subtilis [9]
  MIC: 0.3 µg/mL (≈ 0.365 µM)
Streptococcus salivarius
  MBC: > 25 µg/mL
Klebsiella pneumoniae [10]
  MBC: 3.13 µg/mL (≈ 3.8 µM)
Acinetobacter baumannii [11]
  MBC: 3.13 µg/mL (≈ 3.8 µM)
Enterococcus faecalis [12]
  MIC: > 25 µg/mL
Clostridioides difficile
  MBC: 0.78 µg/mL (≈ 0.948 µM)
[13]
  MBC: > 25 µg/mL
Streptococcus pneumoniae [14]
  MIC: 25 µg/mL (≈ 30.4 µM)
Enterococcus faecalis [15]
  MIC: 0.78 µg/mL (≈ 0.948 µM)
Enterococcus faecalis [16]
  MBC: 1.56 µg/mL (≈ 1.9 µM)
[17]
  MBC: 0.01 µg/mL (≈ 0.0122 µM)
Klebsiella pneumoniae [18]
  MIC: 1.56 µg/mL (≈ 1.9 µM)
Staphylococcus aureus [19]
  MBC: > 25 µg/mL
Escherichia coli [20]
  MBC: 25 µg/mL (≈ 30.4 µM)
Staphylococcus aureus [21]
  MIC: > 25 µg/mL
Staphylococcus aureus [22]
  MBC: 0.4 µg/mL (≈ 0.486 µM)
Streptococcus pneumoniae [23]
  MBC: > 25 µg/mL
Staphylococcus aureus [24]
  MIC: 0.15 µg/mL (≈ 0.182 µM)
Escherichia coli [25]
  MIC: 3.13 µg/mL (≈ 3.8 µM)
Staphylococcus aureus [26]
  MBC: 0.2 µg/mL (≈ 0.243 µM)
